How the values were obtained:
[1] = organism: Homo sapiens; experiment: Selectivity ratio of Ki for CB2 receptor to Ki for human CB1 receptor
[2] = target: T1, Cannabinoid receptor 1 (Homo sapiens, UniProt P21554); details: CHO-K1
[3] = tested on: MDCK; experiment: Permeability from apical to basal side of MDCK cells expressing human mdr1 gene; type: ADME, cell-based, Canis lupus familiaris; details: dog
Outline: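 MDCK-mdr1 cells grown 4 days to confluence on Transwell-type filters in DMEM/F12 with 10% FBS and antibiotics. Compound added apically at 3.16 μM in HBSS with 25 mM D-glucose, HEPES-buffered to pH 7.4; 1 hr at 37°C. Apical and basal samples collected and analysed by LC-MS/MS (MRM).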

[4] = target: T1, Cannabinoid receptor 1; experiment: biochemical; type: cell-based, CHO-K1
[5] = target: Cannabinoid receptor 2 (Homo sapiens, UniProt P34972); experiment: Displacement of [3H]CP55940 from CB2 receptor expressed in CHO-K1 cells; type: cell-based
Chain of Cannabinoid receptor 2 (P34972 whole entry): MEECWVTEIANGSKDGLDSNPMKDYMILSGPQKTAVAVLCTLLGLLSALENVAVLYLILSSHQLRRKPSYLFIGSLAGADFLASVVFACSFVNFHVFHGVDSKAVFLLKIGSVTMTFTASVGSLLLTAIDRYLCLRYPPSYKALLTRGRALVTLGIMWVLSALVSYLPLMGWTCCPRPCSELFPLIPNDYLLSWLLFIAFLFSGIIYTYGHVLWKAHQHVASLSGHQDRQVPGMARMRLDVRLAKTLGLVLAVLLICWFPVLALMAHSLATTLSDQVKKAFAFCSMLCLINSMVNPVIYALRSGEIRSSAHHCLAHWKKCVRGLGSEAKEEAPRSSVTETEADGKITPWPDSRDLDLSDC

[6] = Metabolic stability in human hepatic S9 fraction assessed as compound remaining at 10 uM after 120 mins; type: ADME, Liver; details: s9, 2 h
Outline: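 Human hepatic S9 (1 mg/ml) with 10 μM final compound in 50 mM potassium phosphate pH 7.4, 3 mM MgCl2, NADPH regenerating system (NADP 1 mM, glucose-6-phosphate 5 mM, G6PDH 1 unit/ml). Triplicates sampled at 0, 15, 30, 60, 120 min; stopped with 3 volumes acetonitrile; LC-MS/MS (MRM) against matrix standard curves; % parent remaining at 120 min.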

[7] = tested on: Plasma; experiment: Metabolic stability in human plasma assessed as compound remaining at 10 uM preincubated for 5 mins measured after 60 mins; type: ADME, cell-free; details: 1 h
Outline: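 Human plasma, 1 ml per sample at 37°C, 5 min pre-incubation, then compound at 10 μM final, sampled at 0, 30 and 60 min. Reactions stopped with acetonitrile; LC-MS/MS (MRM) quantitation with standards in blank matrix; % parent remaining at 60 min.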
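For Ke in this document: antagonism measured as blockade of CP55940-evoked intracellular Ca2+ rise, read fluorometrically, in cells additionally carrying Galphaq16.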

T1 sequence (P21554 whole entry): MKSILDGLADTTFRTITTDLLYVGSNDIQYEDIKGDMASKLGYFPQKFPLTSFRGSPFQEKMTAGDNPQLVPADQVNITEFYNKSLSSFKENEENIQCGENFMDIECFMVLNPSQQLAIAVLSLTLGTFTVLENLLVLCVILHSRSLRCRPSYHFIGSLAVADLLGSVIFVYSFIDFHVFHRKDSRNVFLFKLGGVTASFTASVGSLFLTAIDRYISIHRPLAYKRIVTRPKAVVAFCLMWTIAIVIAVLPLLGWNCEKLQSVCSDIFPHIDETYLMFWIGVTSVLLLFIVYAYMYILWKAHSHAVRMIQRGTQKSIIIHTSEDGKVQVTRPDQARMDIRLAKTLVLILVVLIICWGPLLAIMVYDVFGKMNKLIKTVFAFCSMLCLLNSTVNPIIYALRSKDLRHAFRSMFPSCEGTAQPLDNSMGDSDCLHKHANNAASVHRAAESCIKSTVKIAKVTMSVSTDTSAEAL

Compound | Ratio Ki [1] | Ke [2] [nM] | permeability [3] [%] | Ki [4] [nM] | Ki [5] [nM] | Stability [6] [%] | Stability [7] [%]
CCNC(=O)NC1(c2ccccc2)CCN(C(=O)c2nn(-c3ccc(Cl)cc3Cl)c(-c3ccc(Cl)cc3)c2C)CC1 | 12 | 10.8 | – | – | – | – | –
CCCCNC(=O)NC1(c2ccccc2)CCN(C(=O)c2nn(-c3ccc(Cl)cc3Cl)c(-c3ccc(Cl)cc3)c2C)CC1 | 178 | 0.4 | < 1 | – | – | – | –
CCCCCCNC(=O)NC1(c2ccccc2)CCN(C(=O)c2nn(-c3ccc(Cl)cc3Cl)c(-c3ccc(Cl)cc3)c2C)CC1 | 62 | 0.5 | < 1 | – | – | – | –
Cc1c(C(=O)N[C@@H]2CCCN(S(C)(=O)=O)C2)nn(-c2ccc(Cl)cc2Cl)c1-c1ccc(Cl)cc1 | 106 | 7 | < 1 | 11.8 | 1250 | – | –
CC(=O)N1CCC[C@H](NC(=O)c2nn(-c3ccc(Cl)cc3Cl)c(-c3ccc(Cl)cc3)c2C)C1 | 111 | 86 | 14 | 39.1 | 4350 | – | –
Cc1c(C(=O)NCC2CCC(CNC(=O)NC(C)(C)C)CC2)nn(-c2ccc(Cl)cc2Cl)c1-c1ccc(Cl)cc1 (configuration not stated) | – | 150 | – | – | – | – | –
Cc1c(C(=O)N[C@H]2CCCN(C(=O)NC(C)(C)C)C2)nn(-c2ccc(Cl)cc2Cl)c1-c1ccc(Cl)cc1 | – | 206 | – | – | – | – | –
CC(=O)NC1(c2ccccc2)CCN(C(=O)c2nn(-c3ccc(Cl)cc3Cl)c(-c3ccc(Cl)cc3)c2C)CC1 | 3.4 | 201 | – | – | – | – | –
CCNC(=O)NCC1CCC(CNC(=O)c2nn(-c3ccc(Cl)cc3Cl)c(-c3ccc(Cl)cc3)c2C)CC1 (configuration not stated) | – | 135 | – | – | – | – | –
CCOC(=O)N1CCC[C@H](NC(=O)c2nn(-c3ccc(Cl)cc3Cl)c(-c3ccc(Cl)cc3)c2C)C1 | 83 | 75 | < 1 | 65.5 | 5420 | – | –
CCNC(=O)N1CCC[C@H](NC(=O)c2nn(-c3ccc(Cl)cc3Cl)c(-c3ccc(Cl)cc3)c2C)C1 | – | 280 | – | – | – | – | –
CCCNC(=O)N1CCC[C@@H](NC(=O)c2nn(-c3ccc(Cl)cc3Cl)c(-c3ccc(Cl)cc3)c2C)C1 | 23 | 27 | – | 134 | 3090 | – | –
CCOC(=O)N1CCC(NC(=O)c2nn(-c3ccc(Cl)cc3Cl)c(-c3ccc(Cl)cc3)c2C)CC1 | 326 | 3 | < 1 | 9.2 | 3000 | – | –
Cc1c(C(=O)N2CCC(NS(C)(=O)=O)(c3ccccc3)CC2)nn(-c2ccc(Cl)cc2Cl)c1-c1ccc(Cl)cc1 | 5.6 | 3.5 | 3 | – | – | – | –
CCCNC(=O)NCC1CCC(CNC(=O)c2nn(-c3ccc(Cl)cc3Cl)c(-c3ccc(Cl)cc3)c2C)CC1 (configuration not stated) | – | 486 | – | – | – | – | –
Cc1c(C(=O)NC2CCNCC2)nn(-c2ccc(Cl)cc2Cl)c1-c1ccc(Cl)cc1 | – | 5120 | – | – | – | – | –
Cc1c(C(=O)NC2CCN(S(C)(=O)=O)CC2)nn(-c2ccc(Cl)cc2Cl)c1-c1ccc(Cl)cc1 | – | 269 | – | – | – | – | –
CC(=O)N1CCC[C@@H](NC(=O)c2nn(-c3ccc(Cl)cc3Cl)c(-c3ccc(Cl)cc3)c2C)C1 | – | 530 | – | – | – | – | –
CCNC(=O)N1CCC[C@@H](NC(=O)c2nn(-c3ccc(Cl)cc3Cl)c(-c3ccc(Cl)cc3)c2C)C1 | – | 171 | – | – | – | – | –
Cc1c(C(=O)N[C@@H]2CCCN(C(=O)NC(C)C)C2)nn(-c2ccc(Cl)cc2Cl)c1-c1ccc(Cl)cc1 | 43 | 31.3 | – | 97 | 4130 | – | –
Cc1c(C(=O)N2CCC(NC(=O)Nc3ccc(F)cc3)(c3ccccc3)CC2)nn(-c2ccc(Cl)cc2Cl)c1-c1ccc(Cl)cc1 | 33 | 89 | – | 614 | 20000 | – | –
CCCCNC(=O)N1CCC(NC(=O)c2nn(-c3ccc(Cl)cc3Cl)c(-c3ccc(Cl)cc3)c2C)CC1 | 47 | 78.1 | – | 187 | 8720 | – | –
Cc1c(C(=O)N2CCC(NC(=O)Nc3ccc(C#N)cc3)(c3ccccc3)CC2)nn(-c2ccc(Cl)cc2Cl)c1-c1ccc(Cl)cc1 | – | > 10000 | – | – | – | – | –
Cc1c(C(=O)NCC2CCC(CNS(N)(=O)=O)CC2)nn(-c2ccc(Cl)cc2Cl)c1-c1ccc(Cl)cc1 (configuration not stated) | – | – | – | – | – | 62 | > 90
Cc1c(C(=O)N2CCC(N)(c3ccccc3)CC2)nn(-c2ccc(Cl)cc2Cl)c1-c1ccc(Cl)cc1 | 10.8 | 485 | – | – | – | – | –
Cc1c(C(=O)N[C@H]2CCCNC2)nn(-c2ccc(Cl)cc2Cl)c1-c1ccc(Cl)cc1 | – | 1880 | – | – | – | – | –
CCCCNC(=O)N1CCC[C@H](NC(=O)c2nn(-c3ccc(Cl)cc3Cl)c(-c3ccc(Cl)cc3)c2C)C1 | – | 230 | – | – | – | – | –

Compound | Ratio Ki [1] | Ke [2] [nM] | permeability [3] [%] | Ki [4] [nM] | Ki [5] [nM] | Stability [6] [%] | Stability [7] [%]
Cc1c(C(=O)N[C@H]2CCCN(C(=O)NC(C)C)C2)nn(-c2ccc(Cl)cc2Cl)c1-c1ccc(Cl)cc1 | – | 265 | – | – | – | – | –
Cc1c(C(=O)N[C@@H]2CCCN(C(=O)NC(C)(C)C)C2)nn(-c2ccc(Cl)cc2Cl)c1-c1ccc(Cl)cc1 | – | 268 | – | – | – | – | –
Cc1c(C(=O)NCC2CCC(CNS(C)(=O)=O)CC2)nn(-c2ccc(Cl)cc2Cl)c1-c1ccc(Cl)cc1 (configuration not stated) | – | – | – | – | – | 37 | > 90
Cc1c(C(=O)NC2CCN(S(N)(=O)=O)CC2)nn(-c2ccc(Cl)cc2Cl)c1-c1ccc(Cl)cc1 | – | 592 | – | – | – | – | –
Cc1c(C(=O)NCC2CCC(CNC(=O)NC(C)C)CC2)nn(-c2ccc(Cl)cc2Cl)c1-c1ccc(Cl)cc1 (configuration not stated) | – | 351 | – | – | – | – | –
Cc1c(C(=O)N2CCC(NC(=O)NC(C)C)(c3ccccc3)CC2)nn(-c2ccc(Cl)cc2Cl)c1-c1ccc(Cl)cc1 | 364 | 0.7 | – | – | – | – | –
CCNC(=O)N1CCC(NC(=O)c2nn(-c3ccc(Cl)cc3Cl)c(-c3ccc(Cl)cc3)c2C)CC1 | 35 | 20.5 | – | 165 | 5690 | – | –
Cc1c(C(=O)N[C@H]2CCCN(C(=O)OC(C)(C)C)C2)nn(-c2ccc(Cl)cc2Cl)c1-c1ccc(Cl)cc1 | – | 842 | – | – | – | – | –
CCNC1(C(N)=O)CCN(c2ncnc3c2nc(-c2ccccc2Cl)n3-c2ccc(Cl)cc2)CC1 [OTENABANT] | – | – | 90 | – | – | – | –
CCCNC(=O)N1CCC[C@H](NC(=O)c2nn(-c3ccc(Cl)cc3Cl)c(-c3ccc(Cl)cc3)c2C)C1 | 29 | 70 | – | 271 | 7800 | – | –
Cc1c(C(=O)N2CCC(NC(=O)Nc3ccc(N(C)C)cc3)(c3ccccc3)CC2)nn(-c2ccc(Cl)cc2Cl)c1-c1ccc(Cl)cc1 | 11 | 264 | – | 1490 | 16300 | – | –
CCNC1(C(N)=O)CCN(C(=O)c2nn(-c3ccc(Cl)cc3Cl)c(-c3ccc(Cl)cc3)c2C)CC1 | 28.3 | 91 | – | – | – | – | –
Cc1c(C(=O)N[C@@H]2CCCNC2)nn(-c2ccc(Cl)cc2Cl)c1-c1ccc(Cl)cc1 | – | 1170 | – | – | – | – | –
Cc1c(C(=O)NC2CCN(C(=O)NC(C)C)CC2)nn(-c2ccc(Cl)cc2Cl)c1-c1ccc(Cl)cc1 | 114 | 16.7 | 14 | 86 | 9790 | – | –
CC(=O)N1CCC(NC(=O)c2nn(-c3ccc(Cl)cc3Cl)c(-c3ccc(Cl)cc3)c2C)CC1 | 34.2 | 195 | – | 65.3 | 2240 | – | –
CCCCNC(=O)NCC1CCC(CNC(=O)c2nn(-c3ccc(Cl)cc3Cl)c(-c3ccc(Cl)cc3)c2C)CC1 (configuration not stated) | – | 274 | – | – | – | – | –
Cc1c(C(=O)N[C@H]2CCCN(S(C)(=O)=O)C2)nn(-c2ccc(Cl)cc2Cl)c1-c1ccc(Cl)cc1 | 140 | 62 | < 1 | 77.9 | 10900 | – | –
Cc1c(C(=O)N2CCC(C(=O)O)(c3ccccc3)CC2)nn(-c2ccc(Cl)cc2Cl)c1-c1ccc(Cl)cc1 | – | 1170 | – | – | – | – | –
Cc1c(C(=O)N[C@@H]2CCCN(C(=O)OC(C)(C)C)C2)nn(-c2ccc(Cl)cc2Cl)c1-c1ccc(Cl)cc1 | 302 | 52 | < 1 | 22.3 | 6720 | – | –
Cc1c(C(=O)N2CCC(NC(=O)NC3CCCCC3)(c3ccccc3)CC2)nn(-c2ccc(Cl)cc2Cl)c1-c1ccc(Cl)cc1 | 25 | 12 | – | – | 20000 | – | –
CCCNC(=O)N1CCC(NC(=O)c2nn(-c3ccc(Cl)cc3Cl)c(-c3ccc(Cl)cc3)c2C)CC1 | 46 | 66.5 | – | 184 | 8460 | – | –
CCCCNC(=O)N1CCC[C@@H](NC(=O)c2nn(-c3ccc(Cl)cc3Cl)c(-c3ccc(Cl)cc3)c2C)C1 | 24 | 118 | – | 125 | 3030 | – | –
CCCNC(=O)NC1(c2ccccc2)CCN(C(=O)c2nn(-c3ccc(Cl)cc3Cl)c(-c3ccc(Cl)cc3)c2C)CC1 | 39 | 0.4 | – | – | – | – | –
Cc1c(C(=O)NC2CCN(C(N)=O)CC2)nn(-c2ccc(Cl)cc2Cl)c1-c1ccc(Cl)cc1 | – | 4100 | – | – | – | – | –
Cc1c(C(=O)NN2CCCCC2)nn(-c2ccc(Cl)cc2Cl)c1-c1ccc(Cl)cc1 [RIMONABANT] | – | – | – | – | – | 47 | > 90
CCOC(=O)N1CCC[C@@H](NC(=O)c2nn(-c3ccc(Cl)cc3Cl)c(-c3ccc(Cl)cc3)c2C)C1 | 143 | 10.4 | < 1 | 17.5 | 2510 | – | –

Reference: ChEMBL document CHEMBL2029271, “Design and synthesis of cannabinoid receptor 1 antagonists for peripheral selectivity” (J Med Chem, 2012)
